# zfTRPN1 agonist = zebrafish TRPN1 (NompC) channel agonism; HEK293 zebrafish TRPN1-YFP, Fluo-8 calcium fluorescence; 100% = response to 87 µM carbachol; activation, % at 3 µM; 220,000 compounds, 0.18% hits;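 active means activation above its plate's cutoff, the mean activation of test wells on that plate plus 3 SD, cut at about 19% in these data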;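 further: 0% = DMSO alone and 100% = 87 µM carbachol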
#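 Material – zebrafish TRPN1-YFP in HEK293 cells · Doses – 3 µM single point · Schedule – dye 1 h 37 °C plus 30 min RT · Signal – Fluo-8 calcium fluorescence, excitation 470-495 nm, emission 515-575 nm · Read-out – % activation versus carbachol response · Control set – carbachol high, DMSO low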
# OXTR agonist = activates the human oxytocin receptor; activation, % at 3 µM; AID 2435; P30559; CHO-OTR cells, Fluo-8 calcium fluorescence; normalized: DMSO 0%, oxytocin 100%; 320,000 compounds, 0.32% hits;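 active means activation above the mean of all tested compounds plus 3 SD, cutoff set per screening run, cut at about 20% in these data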;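 further: peak over basal fluorescence ratio from a 100 s FLIPR kinetic read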
# Target sequence (P30559 whole entry, looked up): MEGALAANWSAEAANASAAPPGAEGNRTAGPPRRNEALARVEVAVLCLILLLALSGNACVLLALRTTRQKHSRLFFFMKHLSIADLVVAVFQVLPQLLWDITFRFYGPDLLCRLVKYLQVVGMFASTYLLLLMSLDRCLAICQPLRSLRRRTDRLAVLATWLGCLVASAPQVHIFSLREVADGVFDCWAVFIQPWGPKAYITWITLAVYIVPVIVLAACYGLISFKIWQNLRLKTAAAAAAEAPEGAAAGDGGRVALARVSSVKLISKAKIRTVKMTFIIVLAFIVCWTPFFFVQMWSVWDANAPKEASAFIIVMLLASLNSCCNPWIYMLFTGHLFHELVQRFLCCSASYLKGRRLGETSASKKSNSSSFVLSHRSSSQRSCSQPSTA
# V1aR counter = V1a receptor agonism, counter-screen for OXTR agonists; P37288; CHO-V1R cells, Fluo-8 calcium fluorescence, agonist mode; 0% DMSO, 100% 3 nM vasopressin; activation, % at 3 µM; 320,000 compounds, 0.25% hits; AID 2797;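 active means activation above the mean activation of all tested compounds plus 3 SD, per screening run, cut at about 20% in these data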;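 further: signal is peak over basal fluorescence ratio across a 100 second FLIPR read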
# OXTR potentiate = potentiators of human oxytocin receptor | CHO-OTR cells, Fluo-8 calcium fluorescence, potentiator mode; 0% = oxytocin EC15, 100% = EC100 | activation, % at 3 µM | 320,000 compounds, 0.061% hits;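 active means activation above that plate's cutoff, the mean activation of tested compounds plus 3 SD, cut at about 6.6% in these data, passing the limit was not always enough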;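 further: 100% uses oxytocin at 75 nM as the full agonist control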
#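 System: human OTR in CHO cells; Also added: sub-maximal oxytocin, roughly EC15; Timing: compound 6 min at room temperature before oxytocin, 100 s read; Technique: Fluo-8 intracellular calcium fluorescence, ex 470-495, em 515-575 nm; Controls: oxytocin EC15 low and EC100 high; Replication: singlicate.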
# TRPML3 agonist = activates the human TRPML3 channel; Q8TDD5; HEK293 TRPML3-YFP, Fluo-8 calcium fluorescence; 100% = the carbachol control signal; activation, % at 3 µM; 220,000 compounds, 0.29% hits; AID 1448;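 active means activation above its plate's cutoff, the mean activation of the plate's test wells plus 3 SD, cut at about 12% in these data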;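 further: 0% = DMSO only wells and 100% = carbachol wells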
#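 Test system – HEK293 line with stable expression of human TRPML3-YFP channel · Control set – carbachol 87 µM final as high control (100%), DMSO as low control (0%) · Signal – Fluo-8 calcium dye fluorescence, ex 470-495, em 515-575 nm · Incubation – 1-h 37 °C dye load, 5-s basal, 120-s post-compound reads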
# An asterisk follows results filed as active; . = not tested or not shown. An excerpt weighted towards active compounds, which were near 0.59% of everything screened.
SMILES,zfTRPN1 agonist,OXTR agonist,V1aR counter,OXTR potentiate,TRPML3 agonist
O=C(COC(=O)C(CO)NS(=O)(=O)c1ccc(Br)cc1)Nc1ccc2c(c1)OCCO2 (stereo not drawn),.,0,-2,-6,.
Cc1cccc(N2CCN(S(=O)(=O)c3ccc4c(c3)CCCN4C(=O)C3CCC3)CC2)c1C,.,-1,-1,-16,.
O=C(c1cccs1)N1CCN(C23CC4CC(CC(C4)C2)C3)CC1,.,0,0,-11,.
CCCOc1ccc(C(=O)NNC(=S)NC(=O)c2cccs2)cc1,.,79*,85*,-12,.
Cc1cc2nc(N=C(N)N)nc(C)c2cc1C,0,.,.,.,0
CCCCN1/C(=C/c2ccc3ccccc3[n+]2CC)Sc2ccccc21,52*,.,.,.,21*
CN(C)c1ccc(-c2nnc(-c3ccccc3F)o2)cc1,.,-2,0,-10,.
CCCC(=O)Nc1cc(S(=O)(=O)N2CCCCC2)ccc1N1CCOCC1,.,1,0,0,.
Cc1c(Cl)ccc2c1NC(=O)[C@]21N[C@@H](Cc2ccccc2)[C@H]2C(=O)N(c3ccc(F)cc3)C(=O)[C@H]21,6,27*,24*,-12,8
Cc1c2cc(O)c(=O)cc-2oc2cc(O)c(O)cc12,1,68*,8,-14,3
COc1ccc(CCNC(=O)c2cc(S(=O)(=O)N3CCOCC3)ccc2F)cc1,.,3,2,-7,.
Fc1ccc2cnc(-c3ccccc3)c(-c3cc(C(F)(F)F)cc(C(F)(F)F)c3)c2c1,.,0,0,7,.
CCCN(C(=O)CSCC(=O)Nc1cccc(C)c1)c1c(N)n(Cc2ccccc2)c(=O)[nH]c1=O,.,0,-1,1,.
COc1cc(/C=C(\C#N)c2nc3ccccc3[nH]2)cc(OC)c1O,22*,28*,29*,-10,7
O=C(CSCc1ccc(Cl)cc1)Nc1cc([N+](=O)[O-])ccc1O,25*,17,13,-13,18*
COc1cc2nc(/C=C/c3ccc(N(C)C)cc3)sc2cc1SC,8,21*,17,-11,7
CCCc1nnc(NC(=O)CN2C(=O)c3ccccc3C2=O)s1,0,2,1,-5,0
Fc1ccc(-c2cc(C(F)(F)C(F)F)[nH]n2)cc1,13,39*,32*,-21,10
Cc1ccc2[nH]c3c(c2c1)CCCC3NCCO (stereo not drawn),.,6,4,-10,.
CCOC(=O)C1C(=O)C=C(/C=C/c2ccc(N(C)C)cc2)CC1c1ccccc1 (stereo not drawn),5,38*,45*,-16,5
CC[C@H](C)[C@H](NC(=O)[C@H](Cc1ccc(O)cc1)NC(=O)[C@@H](N)C(C)C)C(=O)N[C@@H](Cc1cnc[nH]1)C(=O)N1CCC[C@H]1C(=O)N[C@@H](Cc1ccccc1)C(=O)O,0,72*,25*,-25,2
CC1=C(C)/C(=N\OS(=O)(=O)c2ccccc2)C=CC1=O,2,19,14,-21,16*
CCN1CCN(CCNC(=O)c2cn(Cc3ccccc3F)nn2)CC1,28*,0,2,-8,0
Cc1noc(C)c1COC(=O)c1ccc(F)c(S(=O)(=O)N2CCCCC2)c1,4,0,2,-12,3
Cc1cc(C(=O)NC(C)Cc2ccccc2)cc(C)c1[N+](=O)[O-] (stereo not drawn),-3,-2,3,-2,0
SMILES,zfTRPN1 agonist,OXTR agonist,V1aR counter,OXTR potentiate,TRPML3 agonist
COc1cc(N2CCCC2)c(OC)cc1/C=C(/C#N)c1cccc(F)c1,16,21*,21*,-12,1
Cc1ccc(Sc2ccc(S(=O)(=O)Nc3ccc(C(=O)O)cc3)cc2)cc1C,.,25*,21*,-13,.
O=C(NCCCN1CCOCC1)c1ccc2nc(Cc3cccc(Cl)c3)oc2c1,.,1,2,-11,.
CCOc1ccc(/C=C2/SC(=O)NC2=S)cc1,34*,4,5,-6,14*
CCOc1ccc(-n2cnnn2)cc1S(=O)(=O)NC1CC1,0,1,0,-6,0
NC(=O)c1ccc(NC(=O)COC(=O)CCN=C2NS(=O)(=O)c3ccccc32)cc1,.,1,0,-1,.
Cc1ccc(-n2nc3c(N4CCN(c5ccccc5)CC4)nnc(C)c3c2C)cc1,0,.,.,.,-1
COc1cc(/C=C2/S/C(=N/S(=O)(=O)c3ccccc3)NC2=O)c([N+](=O)[O-])cc1OC,-1,-1,0,-13,0
COc1ccc2c(c1)CC(N1CCN(C)CC1)c1cc(OC)ccc1S2 (stereo not drawn),.,34*,25*,-21,.
CCCN1C(=O)/C(=C/c2ccc(N3CCCC3)c(C)c2)NC1=S,85*,112*,113*,-24,52*
Cc1ccc(S(=O)(=O)N(C)c2c(C)ccc(S(=O)(=O)N3CCN(C)CC3)c2C)cc1,-1,0,0,-8,8
O=C(N/N=C\c1c(O)ccc2ccccc12)c1cncc(Br)c1,.,152*,155*,-17,.
O=C1CSC(=S)N1/N=C/c1cc(Br)c(O)c(Br)c1,.,158*,140*,-16,.
O=C1COc2ccc(C(=O)COC(=O)c3ncc(Cl)c(Cl)c3Cl)cc2N1,.,-1,1,-8,.
Cc1nc2ccc(C(=O)N3CCN(Cc4ccccc4)CC3)cc2[nH]1,.,2,1,-6,.
CCOC(=O)c1cn(Cc2ccccc2)c(C(=O)OC(C)(C)C)c1O,.,52*,28*,-19,.
Cc1ccc(C2C(C#N)=C(N)SC(N)=C2C#N)c(C)c1,6,20*,21*,-24,2
CCN(c1ccccc1)S(=O)(=O)c1cc(C(=O)OC2CCOC2=O)ccc1C (stereo not drawn),.,-2,1,-8,.
CN1CCN(C(=O)c2cc3ccccc3cc2O)CC1,.,1,1,-3,.
COc1ccc(S(=O)(=O)CCC(=O)N2CCN(c3ccc(C(C)=O)cc3)CC2)cc1,.,6,6,-11,.
CCOC(=O)/C(=C\C=C1/Sc2cc(OCC)c(OCC)cc2N1CC)C(C)=O,74*,148*,92*,-12,46*
C=CCN1C(=O)/C(=C/C=C2/N(CC)c3ccc(S(=O)(=O)N(C)C)cc3N2CC)SC1=S,11,30*,26*,-20,4
O=C(N/N=C/c1c(O)ccc2ccccc12)c1ccc(Br)o1,.,20*,22*,-17,.
Cc1ccc(CNC(=O)C2CCC(=O)N(C3CC3)C2)cc1 (stereo not drawn),.,1,0,-4,.
CCOC(=O)N1CCC(NC(=O)C2CCN(S(=O)(=O)c3cccc4cccnc34)CC2)CC1,1,0,0,-8,0
COc1ccc(NS(=O)(=O)c2ccc(NC(=S)NC(=O)C(C)C)cc2)cc1,12,20*,24*,-22,7
